This is an account of results in ChEMBL document CHEMBL1132441, “Further studies on oxygenated tryptamines with LSD-like activity incorporating a chiral pyrrolidine moiety into the side chain” (J Med Chem, 1999).

The target of test [1] is 5-hydroxytryptamine receptor 2A (Rattus norvegicus) (UniProt P14842). The test is described as follows: Compound was tested for binding affinity at 5-hydroxytryptamine 2A receptor sites in rat cortical homogenate using [125I]-2,5-Dimethoxy -4-iodoamphetamine (DOI). Put shortly:
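Rat frontal cortex membranes were washed in 50 mM Tris-HCl pH 7.4 and preincubated at 37 °C in buffer with EDTA, pargyline, CaCl2 and ascorbate. They were incubated with [125I]DOI and test drug for 15 min at 37 °C, then filtered, and the filters were gamma-counted. Cinanserin (10 µM) defined nonspecific binding. Values come from at least three experiments, each in triplicate.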

For test [2], the system named is Rattus norvegicus. In words: Substitution tests were carried out for the compound in DOI- trained rats dosed with 0.12 mg/kg drug and the binding data was reported. It is filed as functional.
Test [3] concerns Rattus norvegicus. In words: Substitution tests were carried out for the compound in LSD- trained rats dosed with 0.06 mg/kg drug and the binding data was reported. It is filed as functional.
Test [4] concerns the target 5-hydroxytryptamine receptor 2A (Rattus norvegicus, UniProt P14842). The test is described as follows: Compound was tested for binding affinity using [3H]MDL-100,907 at 5-hydroxytryptamine 2A receptor sites in rat cortical homogenate. Put shortly:
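Membranes (200-400 µg protein) from rat frontal cortex homogenate were incubated with 0.2 nM [3H]MDL100907 and competing drug for 15 min at 37 °C. The buffer was Tris-HCl pH 7.4 with EDTA, pargyline, CaCl2 and ascorbate. Bound and free ligand were separated by GF/C filtration and read by scintillation counting. Nonspecific binding was taken with 10 µM cinanserin. […] values come from at least three experiments, each in triplicate.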

The test system of test [5] is Rattus norvegicus. In words: Percentage of rats selecting the drug liver at dose of 0.23 mg/kg. It is filed as functional. The gist of the method:
(§1)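 Male Sprague–Dawley rats were trained in a two-lever FR50 food-reinforced task to discriminate LSD (0.08 mg/kg) or DOI (0.4 mg/kg) from saline. Test drugs were given i.p. in 0.9% saline 30 min before the session. The lever first pressed 50 times was scored as selected, and the result is the percentage of rats selecting the drug lever.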

Test [6] concerns Rattus norvegicus. The test is described as follows: Percentage of rats selecting the drug liver at dose of 0.03 mg/kg. It is filed as functional. Put shortly:
as §1

For test [7], the system named is Rattus norvegicus. The test is described as follows: Substitution tests were carried out for the compound in LSD- trained rats dosed with 0.25 uM/kg drug and the binding data was reported. It is filed as functional. Put shortly:
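Rats trained on LSD (0.08 mg/kg i.p.) versus saline under an FR50 two-lever food schedule received the test drug i.p. in 0.9% saline 30 min before the session. The lever first given 50 presses was scored as selected, giving %SDL. ED50 (95% CI) came from Litchfield–Wilcoxon log-probit analysis, and none was calculated where ≥50% of rats were disrupted.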

Test [8] relates to Rattus norvegicus. The test is described as follows: Percentage of rats selecting the drug liver at dose of 0.06 mg/kg. It is filed as functional. Put shortly: as §1
Test [9] deals with Rattus norvegicus. The test is described as follows: Percentage of rats selecting the drug liver at dose of 0.12 mg/kg. It is filed as functional. The gist of the method: as §1
For test [10], the system named is Rattus norvegicus. In words: Substitution tests were carried out for the compound in DOI- trained rats dosed with 0.50 uM/kg drug and the binding data was reported. It is filed as functional. The gist of the method: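 Rats trained on DOI (0.4 mg/kg i.p.) versus saline under an FR50 two-lever food schedule received the test drug i.p. in saline 30 min before testing. Quantal scoring used the lever first reaching 50 presses to give %SDL. ED50 and 95% CI were obtained by the Litchfield–Wilcoxon log-probit method when a dose reached ≥80% SDL.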

In test [11] the test system is Rattus norvegicus. In words: Percentage of rats selecting the drug liver at dose of 0.2 mg/kg. It is filed as functional. Put shortly:
as §1

The subject of test [12] is Rattus norvegicus. In words: Substitution tests were carried out for the compound in LSD- trained rats dosed with 0.02 mg/kg drug and the binding data was reported. It is filed as functional.
For test [13], the system named is Rattus norvegicus. In words: Percentage of rats selecting the drug liver at dose of 0.4 mg/kg. It is filed as functional. The gist of the method: as §1
Test [14] concerns Rattus norvegicus. In words: Percentage of rats selecting the drug liver at dose of 0.1 mg/kg. It is filed as functional. The gist of the method:
as §1

Test [15] deals with Rattus norvegicus. In words: Substitution tests were carried out for the compound in LSD- trained rats dosed with 0.046 uM/kg drug and the binding data was reported. It is filed as functional.
Test [16] relates to Rattus norvegicus. The test is described as follows: Percentage of rats selecting the drug liver at dose of 0.08 mg/kg. It is filed as functional. Put shortly: as §1
Test [17] has as its system Rattus norvegicus. In words: Percentage of rats selecting the drug liver at dose of 0.33 mg/kg. It is filed as functional. The gist of the method: as §1
The test system of test [18] is Rattus norvegicus. The test is described as follows: Percentage of rats selecting the drug liver at dose of 0.65 mg/kg. It is filed as functional. The gist of the method: as §1
The subject of test [19] is Rattus norvegicus. In words: Percentage of rats selecting the drug liver at dose of 0.16 mg/kg. It is filed as functional. The gist of the method: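 Male Sprague–Dawley rats (200-220 g) were trained in a two-lever FR 50 food-reinforced task to discriminate LSD (0.08 mg/kg) or DOI (0.4 mg/kg) from saline. Drugs were given i.p. in 0.9% saline 30 min before the session. Scoring was quantal: the lever first reaching 50 presses counted as selected, and %SDL is the percentage of rats choosing the drug lever.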

The test system of test [20] is Rattus norvegicus. The test is described as follows: Percentage of rats selecting the drug liver at dose of 0.68 mg/kg. It is filed as functional. Put shortly: as §1
Test [21] deals with Rattus norvegicus. In words: Percentage of rats selecting the drug liver at dose of 1.36 mg/kg. It is filed as functional. The gist of the method:
as §1

Test [22] deals with Rattus norvegicus. The test is described as follows: Percentage of rats selecting the drug liver at dose of 0.04 mg/kg. It is filed as functional. Put shortly:
as §1

The test system of test [23] is Rattus norvegicus. In words: Percentage of rats selecting the drug liver at dose of 0.01 mg/kg. It is filed as functional. The gist of the method: as §1
In test [24] the test system is Rattus norvegicus. The test is described as follows: Percentage of rats selecting the drug liver at dose of 0.02 mg/kg. It is filed as functional. The gist of the method:
as §1

A word on the ED50: it is the dose that gives a 50% effect, or the effect in half of the subjects. Lower therefore signals greater potency. The Ki is a dissociation constant, usually derived from enzyme kinetics or from competition with a known ligand.

“And” between values parts separate entries of the source, which are not always exact repeats. Equal entries are not always repeated.

Chain of 5-hydroxytryptamine receptor 2A (P14842 whole entry): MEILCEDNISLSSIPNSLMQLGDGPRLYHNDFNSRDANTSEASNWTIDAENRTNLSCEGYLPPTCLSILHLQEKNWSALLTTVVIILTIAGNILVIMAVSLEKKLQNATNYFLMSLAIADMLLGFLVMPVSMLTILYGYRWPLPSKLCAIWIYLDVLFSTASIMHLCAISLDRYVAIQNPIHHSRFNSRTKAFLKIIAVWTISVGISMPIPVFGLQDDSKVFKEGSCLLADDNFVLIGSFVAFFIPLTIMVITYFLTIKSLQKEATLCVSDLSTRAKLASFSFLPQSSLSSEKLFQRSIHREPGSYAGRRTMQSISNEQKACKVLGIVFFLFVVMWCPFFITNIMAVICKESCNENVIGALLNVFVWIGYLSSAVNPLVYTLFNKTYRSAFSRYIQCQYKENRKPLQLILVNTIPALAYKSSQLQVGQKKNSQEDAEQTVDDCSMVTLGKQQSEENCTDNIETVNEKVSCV
Chain of 5-hydroxytryptamine receptor 2A (Rattus norvegicus) (P14842 whole entry): as above

As to `CN1CCC[C@@H]1Cc1c[nH]c2cc(O)ccc12`, the K0.5 in test [1] turned out to be 13 nM. The ED50 with Rattus norvegicus [2] is 0.11 µmol/kg; in the test on Rattus norvegicus [3] it was 0.06 µmol/kg; with Rattus norvegicus [7] it was 0.25 µmol/kg; in the test on Rattus norvegicus [10], 0.47 µmol/kg. Besides, affinity in [4] was put at a Ki of 210 nM. Moreover, the SDL in the test with Rattus norvegicus [5] was 100%; in the test on Rattus norvegicus [6], 30%; in the test with Rattus norvegicus [8], 40% and 14%; in the test on Rattus norvegicus [9], 64% and 43%.

In turn, `CN1CCC(c2c[nH]c3cccc(O)c23)C1` (stereo not given) displayed a K0.5 in test [1] of 82 nM. In addition, the Ki in test [4] was found to be 440 nM.

With `COc1cc(CC(C)N)c(OC)cc1I` (stereo not given), the SDL in the test on Rattus norvegicus [11] turned out to be 89%; with Rattus norvegicus [13] it was 100%; in the test with Rattus norvegicus [14], 56%. Moreover, the ED50 turned out to be 0.12 µmol/kg in the test with Rattus norvegicus [12] and 0.28 µmol/kg with Rattus norvegicus [15].

Regarding `COc1ccc2[nH]cc(C[C@H]3CCCN3C)c2c1`, the K0.5 in [1] is 9.5 nM. Moreover, the ED50 in the test on Rattus norvegicus [2] came to 0.11 µmol/kg; in the test on Rattus norvegicus [3], 0.14 µmol/kg; in the test with Rattus norvegicus [7], 0.44 µmol/kg; in the test with Rattus norvegicus [10] it was 0.32 µmol/kg. The SDL was 20% and 43% with Rattus norvegicus [16] (0.08 mg/kg); 82% and 88% in the test with Rattus norvegicus [17]; 100% in the test with Rattus norvegicus [18]; 63% with Rattus norvegicus [19]. In [4], this compound showed a Ki of 400 nM.

On to `COc1ccc2[nH]cc(CCN(C)C)c2c1` [MEBUFOTENIN], for which the K0.5 in [1] is 21 nM. For the same compound, in test [4], the Ki came out at 1600 nM.

`COc1ccc2[nH]cc(C[C@@H]3CCCN3C)c2c1`: in [1], the K0.5 came to 64 nM. Further, the Ki in test [4] was above 9400 nM.

For the compound `COc1ccc2[nH]cc(C3CCN(C)C3)c2c1` (stereo not given), the SDL was 33% and 14% in the test on Rattus norvegicus [20]; 50% in the test on Rattus norvegicus [21]. The K0.5 in test [1] was found to be 150 nM. The compound further showed a Ki in [4] of 1300 nM.

In test [1], `CN(C)CCc1c[nH]c2cccc(O)c12` [PSILOCIN] returned a K0.5 of 6 nM. The same compound came in with a Ki in test [4] of 390 nM.

`CCN(CC)C(=O)[C@@H]1C=C2c3cccc4[nH]cc(c34)C[C@H]2N(C)C1` [LYSERGIDE]: the SDL in the test with Rattus norvegicus [16] came to 100%; in the test on Rattus norvegicus [22], 81%; with Rattus norvegicus [23], 46%; in the test with Rattus norvegicus [24], 78%. In addition, the ED50 is 0.012 µmol/kg in the test on Rattus norvegicus [12] and 0.026 µmol/kg in the test on Rattus norvegicus [15].

In [1], `CN1CCC[C@H]1Cc1c[nH]c2cc(O)ccc12` displayed a K0.5 of 290 nM. In [4], this compound came in with a Ki of 4700 nM.
